{"source": "ChEMBL document CHEMBL4715843", "about": "“NO-releasing STAT3 inhibitors suppress BRAF-mutant melanoma growth” (Eur J Med Chem, 2020)", "key": {"[1]": {"assay": "Antiproliferative activity against human SB-590885-sensitive 451Lu cells assessed as reduction in cell viability measured after 48 hrs by MTS assay", "type": "functional", "procedure,_shortened": "(§1)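 Melanoma lines were grown in RPMI-1640 with Glutamax at 37 °C and 5% CO2. The resistant 451 Lu-R and MEL 1617-R sublines were maintained with 1 µM PLX4720. Cells were incubated with vehicle or inhibitor over a dose range, and viability was read by MTS assay in triplicate.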"}, "[2]": {"assay": "Antiproliferative activity against human SB-590885-resistant 451Lu cells assessed as reduction in cell viability measured after 48 hrs by MTS assay", "type": "functional", "settings": "451lu", "procedure,_shortened": "as §1"}, "[3]": {"assay": "Antiproliferative activity against human SB-590885-sensitive MEL1617 cells assessed as reduction in cell viability measured after 48 hrs by MTS assay", "type": "functional, cell-based", "settings": "MEL1617, 48 h", "procedure,_shortened": "as §1"}, "[4]": {"assay": "Antiproliferative activity against human SB-590885-resistant MEL1617 cells assessed as reduction in cell viability measured after 48 hrs by MTS assay", "type": "functional, cell-based", "settings": "mel1617", "procedure,_shortened": "as §1"}, "[5]": {"system": "MOLT-4", "assay": "Anticancer activity against human MOLT-4 cells assessed as cell growth inhibition at 10 uM measured after 48 hrs by SRB assay relative to control", "type": "functional", "settings": "read-out: GI", "procedure,_shortened": "(§2)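 NCI 60-cell-line screen. Cells in RPMI with 5% FBS were plated at 5,000–40,000 cells/well by doubling time and preincubated 24 h at 37 °C. Compound was added at a single 10 µM for 48 h, then cells were fixed with cold TCA (10% final) and stained with 0.4% SRB. Absorbance at 515 nm gave percent growth versus untreated control and time-zero cells.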"}, "[6]": {"system": "CCRF-CEM", "assay": "Anticancer activity against human CCRF-CEM cells assessed as cell growth inhibition at 10 uM measured after 48 hrs by SRB assay relative to control", "type": "functional", "settings": "read-out: GI", "procedure,_shortened": "as §2"}, "[7]": {"system": "T47D", "assay": "Anticancer activity against human T47D cells assessed as cell growth inhibition at 10 uM measured after 48 hrs by SRB assay relative to control", "type": "functional", "settings": "read-out: GI", "procedure,_shortened": "as §2"}, "[8]": {"system": "HL-60(TB)", "assay": "Anticancer activity against human HL-60(TB) cells assessed as cell growth inhibition at 10 uM measured after 48 hrs by SRB assay relative to control", "type": "functional", "settings": "read-out: GI", "procedure,_shortened": "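NCI 60-cell-line screen, single dose 10 µM, DMSO stock diluted in complete medium with gentamicin. Cells in RPMI with 5% FBS, plated at density set by doubling time, preincubated 24 h, then exposed 48 h at 37 °C, 5% CO2. TCA fixation, SRB staining, absorbance at 515 nm. Percent growth taken relative to untreated control and time-zero cell number.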"}, "[9]": {"system": "K562", "assay": "Anticancer activity against human K562 cells assessed as cell growth inhibition at 10 uM measured after 48 hrs by SRB assay relative to control", "type": "functional", "settings": "read-out: GI", "procedure,_shortened": "as §2"}, "[10]": {"system": "RPMI-8226", "assay": "Anticancer activity against human RPMI-8226 cells assessed as cell growth inhibition at 10 uM measured after 48 hrs by SRB assay relative to control", "type": "functional", "settings": "read-out: GI", "procedure,_shortened": "as §2"}, "[11]": {"system": "A549", "assay": "Anticancer activity against human A549 cells assessed as cell growth inhibition at 10 uM measured after 48 hrs by SRB assay", "type": "functional, cell-based", "procedure,_shortened": "as §2"}, "[12]": {"system": "NCI-H522", "assay": "Anticancer activity against human NCI-H522 cells assessed as cell growth inhibition at 10 uM measured after 48 hrs by SRB assay", "type": "functional, cell-based", "procedure,_shortened": "as §2"}, "[13]": {"system": "COLO 205", "assay": "Anticancer activity against human COLO 205 cells assessed as cell growth inhibition at 10 uM measured after 48 hrs by SRB assay", "type": "functional, cell-based", "procedure,_shortened": "as §2"}, "[14]": {"assay": "Drug metabolism in pH 7.4 phosphate buffer assessed as nitric oxide release at 100 uM measured after 2 hrs by Griess reagent based colorimetric method", "procedure,_shortened": "(§3)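 Compound at 100 µM was held at room temperature in pH 7.4 phosphate buffer with 5 mM DTT and 2% DMSO for 2 or 48 h. Griess reagent was added, and after 30 min absorbance was read at 548 nm. NO release (mol NO/mol compound) was derived from a sodium nitrite calibration curve.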"}, "[15]": {"assay": "Drug metabolism in pH 7.4 phosphate buffer assessed as nitric oxide release at 100 uM measured after 48 hrs by Griess reagent based colorimetric method", "procedure,_shortened": "as §3"}, "[16]": {"biological_target": "T1, Signal transducer and activator of transcription 3 (Homo sapiens, UniProt P40763)", "T1 sequence (P40763 whole entry)": "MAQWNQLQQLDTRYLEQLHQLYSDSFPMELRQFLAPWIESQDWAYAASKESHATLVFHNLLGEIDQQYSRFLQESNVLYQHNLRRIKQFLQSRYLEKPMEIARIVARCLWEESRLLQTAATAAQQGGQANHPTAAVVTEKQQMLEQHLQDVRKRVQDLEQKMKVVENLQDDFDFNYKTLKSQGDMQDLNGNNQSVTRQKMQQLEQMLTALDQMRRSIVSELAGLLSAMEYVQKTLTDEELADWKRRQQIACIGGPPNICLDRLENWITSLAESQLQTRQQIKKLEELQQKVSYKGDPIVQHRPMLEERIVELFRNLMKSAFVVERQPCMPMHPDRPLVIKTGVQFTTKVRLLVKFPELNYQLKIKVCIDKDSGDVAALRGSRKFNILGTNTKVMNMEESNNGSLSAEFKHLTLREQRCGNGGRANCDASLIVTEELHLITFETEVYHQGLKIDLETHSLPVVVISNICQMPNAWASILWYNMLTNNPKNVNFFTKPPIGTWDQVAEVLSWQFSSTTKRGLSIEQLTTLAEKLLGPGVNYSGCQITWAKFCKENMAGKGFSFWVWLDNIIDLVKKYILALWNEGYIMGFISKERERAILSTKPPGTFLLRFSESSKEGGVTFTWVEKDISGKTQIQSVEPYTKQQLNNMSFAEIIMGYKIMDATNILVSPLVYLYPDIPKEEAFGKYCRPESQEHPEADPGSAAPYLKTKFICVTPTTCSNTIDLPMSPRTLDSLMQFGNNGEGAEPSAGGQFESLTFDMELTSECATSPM", "assay": "Inhibition of STAT3 phosphorylation at Y705 residue in human SB-590885-resistant 451Lu cells measured after 12 hrs by Western blot analysis", "settings": "dose 10-25 µM", "procedure,_shortened": "(§4)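 451 Lu and MEL 1617 pairs, sensitive and resistant; resistant lines maintained in RPMI with 1 µM PLX4720. Treated with 10 and 25 µM for 12 h versus DMSO. Lysates (60 µg protein, 10% SDS-PAGE) immunoblotted for Ser727- and Tyr705-phospho-STAT3, total STAT3, total PAX3, with actin.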"}, "[17]": {"biological_target": "T1, Signal transducer and activator of transcription 3", "assay": "Inhibition of STAT3 phosphorylation at S727 residue in human SB-590885-resistant 451Lu cells measured after 12 hrs by Western blot analysis", "settings": "dose 10-25 µM", "procedure,_shortened": "as §4"}, "[18]": {"biological_target": "T1, Signal transducer and activator of transcription 3", "assay": "Inhibition of STAT3 phosphorylation at Y705 residue in human SB-590885-sensitive 451Lu cells measured after 12 hrs by Western blot analysis", "settings": "dose 10-25 µM", "procedure,_shortened": "as §4"}, "[19]": {"biological_target": "T1, Signal transducer and activator of transcription 3", "assay": "Inhibition of STAT3 phosphorylation at S727 residue in human SB-590885-sensitive 451Lu cells measured after 12 hrs by Western blot analysis", "settings": "dose 10-25 µM", "procedure,_shortened": "as §4"}, "[20]": {"biological_target": "T1, Signal transducer and activator of transcription 3", "assay": "Inhibition of STAT3 in human SB-590885-sensitive 451Lu cells assessed as reduction in PAX3 expression measured after 12 hrs by Western blot analysis", "settings": "dose 10-25 µM", "procedure,_shortened": "as §4"}, "[21]": {"biological_target": "T1, Signal transducer and activator of transcription 3", "assay": "Inhibition of STAT3 in human SB-590885-resistant 451Lu cells assessed as reduction in PAX3 expression measured after 12 hrs by Western blot analysis", "settings": "dose 10-25 µM", "procedure,_shortened": "as §4"}, "[22]": {"biological_target": "T1, Signal transducer and activator of transcription 3", "assay": "Inhibition of STAT3 phosphorylation at Y705 residue in human SB-590885-resistant MEL1617 cells at 10 to 25 uM measured after 12 hrs by Western blot analysis", "type": "cell-based", "settings": "dose 10-25 µM", "procedure,_shortened": "as §4"}, "[23]": {"biological_target": "T1, Signal transducer and activator of transcription 3", "assay": "Inhibition of STAT3 phosphorylation at S727 residue in human SB-590885-resistant MEL1617 cells at 10 to 25 uM measured after 12 hrs by Western blot analysis", "type": "cell-based", "settings": "dose 10-25 µM", "procedure,_shortened": "as §4"}, "[24]": {"biological_target": "T1, Signal transducer and activator of transcription 3", "assay": "Inhibition of STAT3 phosphorylation at Y705 residue in human SB-590885-sensitive MEL1617 cells at 10 to 25 uM measured after 12 hrs by Western blot analysis", "type": "cell-based", "settings": "dose 10-25 µM", "procedure,_shortened": "as §4"}, "[25]": {"biological_target": "T1, Signal transducer and activator of transcription 3", "assay": "Inhibition of STAT3 phosphorylation at S727 residue in human SB-590885-sensitive MEL1617 cells at 10 to 25 uM measured after 12 hrs by Western blot analysis", "type": "cell-based", "settings": "dose 10-25 µM", "procedure,_shortened": "as §4"}, "[26]": {"biological_target": "T1, Signal transducer and activator of transcription 3", "assay": "Inhibition of STAT3 in human SB-590885-sensitive MEL1617 cells assessed as reduction in PAX3 expression at 10 to 25 uM measured after 12 hrs by Western blot analysis", "type": "cell-based", "settings": "dose 10-25 µM", "procedure,_shortened": "as §4"}, "[27]": {"biological_target": "T1, Signal transducer and activator of transcription 3", "assay": "Inhibition of STAT3 in human SB-590885-resistant MEL1617 cells assessed as reduction in PAX3 expression at 10 to 25 uM measured after 12 hrs by Western blot analysis", "type": "cell-based", "settings": "dose 10-25 µM", "procedure,_shortened": "as §4"}}, "note": "The source made the active and inactive calls. No cut-off for these calls is given here.", "data": [{"molecule": "CCCS(=O)(=O)Nc1ccc(F)c(C(=O)c2c[nH]c3ncc(Cl)cc23)c1F", "note": "[PLX-4720]", "values": [{"measurement": "IC50", "setting": "[1]", "result": 62, "unit": "nM"}, {"measurement": "IC50", "setting": "[2]", "result": "Not Active"}, {"measurement": "IC50", "setting": "[3]", "result": 84, "unit": "nM"}, {"measurement": "IC50", "setting": "[4]", "result": "Not Active"}]}, {"molecule": "C=CCn1c(SCC(=O)Nc2ccc(/C(C)=N\\O)cc2)nnc1-c1cc(-c2ccc(OC)cc2)nc2ccccc12", "values": [{"measurement": "inhibition of growth at 10 µM", "setting": "[5]", "result": 81, "unit": "%"}, {"measurement": "inhibition of growth at 10 µM", "setting": "[6]", "result": 81, "unit": "%"}, {"measurement": "inhibition of growth at 10 µM", "setting": "[7]", "result": 100, "unit": "%"}, {"measurement": "inhibition of growth at 10 µM", "setting": "[8]", "result": 100, "unit": "%"}, {"measurement": "inhibition of growth at 10 µM", "setting": "[9]", "result": 81, "unit": "%"}, {"measurement": "inhibition of growth at 10 µM", "setting": "[10]", "result": 81, "unit": "%"}, {"measurement": "growth inhibition (GI)", "setting": "[11]", "result": "Active"}, {"measurement": "growth inhibition (GI)", "setting": "[12]", "result": "Active"}, {"measurement": "growth inhibition (GI)", "setting": "[13]", "result": "Active"}]}, {"molecule": "COc1ccc2nc(-c3ccc(OC)c(OC)c3)cc(-c3nnc(SCC(=O)Nc4ccc(/C(C)=N\\O)cc4)n3-c3ccccc3)c2c1", "values": [{"measurement": "Drug metabolism", "setting": "[14]", "result": 15, "unit": "%"}, {"measurement": "Drug metabolism", "setting": "[15]", "result": 30, "unit": "%"}, {"measurement": "inhibition", "setting": "[16]", "result": "inactive"}, {"measurement": "inhibition", "setting": "[17]", "result": "inactive"}, {"measurement": "inhibition", "setting": "[18]", "result": "inactive"}, {"measurement": "inhibition", "setting": "[19]", "result": "inactive"}, {"measurement": "inhibition", "setting": "[20]", "result": "inactive"}, {"measurement": "inhibition", "setting": "[21]", "result": "inactive"}, {"measurement": "inhibition", "setting": "[22]", "result": "inactive"}, {"measurement": "inhibition", "setting": "[23]", "result": "inactive"}, {"measurement": "inhibition", "setting": "[24]", "result": "inactive"}, {"measurement": "inhibition", "setting": "[25]", "result": "inactive"}, {"measurement": "inhibition", "setting": "[26]", "result": "inactive"}, {"measurement": "inhibition", "setting": "[27]", "result": "inactive"}]}]}
